About 1,100 (0.33%) of roughly 330,000 compounds were called active.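 How the source made its calls: active means at 10 µM dose, activation of 40% or more, normalized to positive control; inactive means the rest.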 Shown is part of a subset that was picked to be rich in actives.
Assay: PERK-eIF2a-CHOP pathway stimulators – cell-based, CHO-CHOP luciferase reporter, luminescence, uHTS, primary screen (AID 449763);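 further: 100% = tunicamycin at 10 µg/mL and 0% = DMSO alone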
Settings: UPR activation, at 10 µM, active compounds read high, percent of tunicamycin response over DMSO baseline
Summary of the method: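 measured by = luciferase luminescence | assay system = CHO-CHOP cells, stable luciferase reporter of PERK-eIF2a-CHOP signalling | amount = 500 reporter cells seeded per well | timing = 6 h compound exposure at 37 °C after overnight seeding | controls = positive tunicamycin 10 µg/mL, negative DMSO alone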

SMILES | activation
CCN(C(=O)CSc1ncnc2sccc12)c1c(N)n(Cc2ccccc2)c(=O)[nH]c1=O | -3.54% (inactive)
Cc1cccc(C)c1NC(=O)CN(C)C(=O)CCC(=O)c1ccccc1 | 0.683% (inactive)
COc1cc(NC(=O)c2[nH]cnc2C(N)=O)cc(C(=O)Nc2cccc(C(F)(F)F)c2)c1 | 12.8% (inactive)
CC(=O)Nc1ccc(Nc2nc3c(S(=O)(=O)c4ccc(C)c(C)c4)nnn3c3ccccc23)cc1 | 0.65% (inactive)
Cc1ccc(NC(=O)CCOc2ccccc2)cc1S(=O)(=O)Nc1ccccc1Cl | 2.43% (inactive)
COC(=O)c1c(NC(=O)CCN2CCOCC2)sc2c1CCCC2 | 0.577% (inactive)
COc1ccccc1-n1c(SCC(=O)O)nc2sc3c(c2c1=O)CCC3 | 1.38% (inactive)
COc1cccc(/C=N/NC(=O)CNC(=O)c2ccc(S(=O)(=O)N3CCOCC3)cc2)c1OC | 3.45% (inactive)
Cc1cc(C)nc(S/C=C/C(=O)c2ccccc2)n1 | 64.1% (active)
O=C(N/N=C\c1cc2c(cc1Cl)OCO2)c1ccc(Br)s1 | 51.5% (active)
Nc1nc(O)c(CC(=O)O)s1 | -0.635% (inactive)
Cc1c(CN2CCC(n3nccc3NC(=O)CCc3ccccc3)CC2)cnn1C | 1.65% (inactive)
O=C(NCCCO)/C(=C\C=C\c1ccccc1)NC(=O)c1ccccc1Cl | 0.299% (inactive)
C[C@H](C(=O)CC(=O)OC(C)(C)C)[C@H](O)c1ccc(C(F)(F)F)cc1 | 1.59% (inactive)
COc1ccc(-n2cc(CNC3CCOCC3)c(-c3cccc(F)c3)n2)cc1 | 0.961% (inactive)
COC(=O)c1cc(CNC(=O)CC(C)c2ccccc2)ccc1OC (stereo not drawn) | 2.14% (inactive)
CC1=CC(C)(C)NC(=S)N1c1ccccc1 | 0.0762% (inactive)
Cc1cccc(OCc2nnc(SCc3nc4cc(C(F)(F)F)ccc4c(=O)[nH]3)o2)c1 | 1.49% (inactive)
O=S(=O)(NCCc1ccc(F)cc1)c1cccc2cccnc12 | 0.907% (inactive)
O=C1/C(=C/c2ccc(F)cc2)SC(=S)N1NS(=O)(=O)c1ccccc1 | 0.174% (inactive)
CCN(C(=O)CSc1nc(N)cc(=O)[nH]1)C1CCS(=O)(=O)C1 (stereo not drawn) | 1.25% (inactive)
CC(C)CNC(=S)NNC(=O)c1ccccc1OC(F)F | -0.805% (inactive)

SMILES | activation
O=C(CSc1nc2ncccc2[nH]1)Nc1ccc2c(c1)OCCO2 | 0.487% (inactive)
O=C(N/N=C/c1ccc(Cl)cc1)c1nc2ccc([N+](=O)[O-])cc2c(=O)[nH]1 | 0.124% (inactive)
Cc1nn(CC#N)c(=O)n1N(C)c1ncc(C(F)(F)F)cc1Cl | -1.47% (inactive)
CC1=C(C(N)=O)C(c2ccc(Br)cc2)n2ncnc2N1 (stereo not drawn) | -1.48% (inactive)
CC(=O)Nc1ccc(S(=O)(=O)Nc2ccc(N3CCCCC3)cc2)cc1 | 4.38% (inactive)
Cc1nc2ccc(NC(=O)c3cccc(S(=O)(=O)N4CCOCC4)c3)cc2s1 | 1.06% (inactive)
O=S(=O)(NCC1CCCO1)c1cnc(Cl)c(Cl)c1 (stereo not drawn) | 4.71% (inactive)
COc1ccc(-c2ccc(Nc3ccc(S(=O)(=O)N4CCCC4)cc3)nn2)cc1OC | 3.88% (inactive)
COc1ccc(S(=O)(=O)NC(C)C(=O)N2CCCCCC2)cc1 (stereo not drawn) | -2.32% (inactive)
Cc1c(NC(=O)CSc2cccc3cccnc23)c(=O)n(-c2ccccc2)n1C | 163% (active)
CCc1ccc(CNC(=O)C2CCCN(c3nc4ccccc4o3)C2)cc1 (stereo not drawn) | -2.13% (inactive)
CCCC(=O)N1c2ccc(-c3csc(N)n3)cc2CC1C (stereo not drawn) | 4.75% (inactive)
CCc1ccc2c(c1)C1(NN=C(c3ccccc3)S1)C(=O)N2 (stereo not drawn) | 135% (active)
Cc1nc2sc3c(c2c(=O)n1NC(=O)CCl)CCCC3 | 1.06% (inactive)
O=C(CSCc1ccccc1)Nc1ccccc1 | 2.11% (inactive)
O=C(Cc1ccccc1)NC(=S)Nc1ccc(N2CCCCC2)cc1 | 0.603% (inactive)
CC(C)(C)Nc1nc(-c2ccccn2)nc2ccccc12 | 61.4% (active)
COc1ccc(C(=O)NCC(=O)N/N=C/c2ccc([N+](=O)[O-])o2)cc1OC | 113% (active)
CCc1nn(-c2cc(Oc3cccc4ccccc34)nc(-c3ccccc3)n2)c(N)c1C#N | 56.7% (active)
CC(C)=CCC/C(C)=C/C(=O)O | 0.467% (inactive)
COc1ccccc1P(=O)(c1ccccc1)c1ccccc1NC(C)=O (stereo not drawn) | -0.343% (inactive)
CN(CC(=O)NC1CCN(Cc2ccccc2)CC1)S(=O)(=O)c1ccc(Cl)s1 | -1.76% (inactive)

SMILES | activation
CCOc1cc(NS(=O)(=O)c2ccc(OC)cc2)c(OCC)cc1NC(C)=O | 1.17% (inactive)
COc1ccccc1N=C(C)C1=C(O)COC1=O | -0.0733% (inactive)
Cn1cc(CN2CCCC(CO)C2)c(-c2ccc(Oc3ccccc3)cc2)n1 (stereo not drawn) | -1.18% (inactive)
CCC(O)CNc1nc(-n2nc(C)cc2C)nc2sc3c(c12)CC(C)(C)OC3 (stereo not drawn) | -0.387% (inactive)
COCc1ccc(C(=O)N2CCc3c([nH]c4ccccc34)C2c2ccccn2)s1 (stereo not drawn) | -0.769% (inactive)
O=C1C(=O)N(CC2COc3ccccc3O2)c2ccccc21 (stereo not drawn) | 2.24% (inactive)
COc1ccccc1OCCCCCCN1CCN(C)CC1 | -0.245% (inactive)
CC1CCCC(C)N1C(=O)COC(=O)COc1ccccc1C#N (stereo not drawn) | -1.4% (inactive)
CCc1nnc(NC(=O)CSc2nnnn2-c2cccc(C(C)=O)c2)s1 | -1.47% (inactive)
Cc1cccc(-n2ncc(Cl)c(Cl)c2=O)c1 | 49.1% (active)
COc1ccccc1C(=O)NCc1nnc(SC(C)C(=O)Nc2nccs2)n1C (stereo not drawn) | -1.66% (inactive)
O=C(CN1CCN(S(=O)(=O)c2cccc(Cl)c2)CC1)N1CCCCC1 | -0.576% (inactive)
COc1ccc(C(=O)Nc2cc(S(=O)(=O)N3CCCC3)ccc2Cl)cc1 | 0.727% (inactive)
CCn1nc(C)c(CNC(=O)C2CCC(=O)N(Cc3cccc(F)c3)C2)c1C (stereo not drawn) | 0.585% (inactive)
O=C(CSc1nc(=O)n2ccccc2n1)Nc1ccc2c(c1)OCCO2 | 0.903% (inactive)
COc1ccccc1N1CCN(CC(=O)NCCc2ccc(S(N)(=O)=O)cc2)CC1 | -1.28% (inactive)
CCOC(=O)c1c(NC(=O)CCCN2CCOCC2)sc2c1CC(C)(C)OC2 | -2.37% (inactive)
CC(C)CNS(=O)(=O)c1ccc(CCC(=O)NCc2ccc(Cl)cc2)cc1 | 0.956% (inactive)
Cc1onc(C(=O)NCc2ccc(F)cc2)c1[N+](=O)[O-] | -0.611% (inactive)
O=C(c1cccs1)N1CCCC(c2nc(-c3ccc(F)cc3)no2)C1 (stereo not drawn) | 1.93% (inactive)
C=CCN1CN(S(=O)(=O)c2ccc(OC)cc2)c2nc3ccccc3nc21 | 0.29% (inactive)
O=C1CC(c2cccc(Cl)c2)CC(O)=C1C=Nc1ccccc1 (stereo not drawn) | 50% (active)

SMILES | activation
Cc1c(NC(=O)CSc2nnnn2-c2ccc(C(=O)O)cc2)c(=O)n(-c2ccccc2)n1C | -0.108% (inactive)
CC1=CC(C)(C)Nc2ccc(OC(=O)CN3C(=O)C4CCCCC4C3=O)cc21 (stereo not drawn) | 67.7% (active)
CCCC(c1nnnn1C(C)(C)C)N1CCN(Cc2ccccc2)CC1 (stereo not drawn) | -1.39% (inactive)
O=C(COC(=O)CN1C(=O)C2CCCCC2C1=O)Nc1ccc(F)c(F)c1F (stereo not drawn) | 1.69% (inactive)
O=C(CSc1cccc2cccnc12)N/N=C/c1cccnc1 | 227% (active)
COc1ccc(-c2c(C(C)=O)c(C)nc3sc4c(=O)n(-c5ccc(C)cc5)nnc4c23)cc1 | -0.914% (inactive)
CCCCCC(=O)Nc1ccc(C(=O)N/N=C/c2ccc([N+](=O)[O-])cc2)cc1 | 90.2% (active)
Cc1ccc(C(=O)N/C(=C/c2ccc(-c3cccc([N+](=O)[O-])c3)o2)C(=O)NCCCN(C)C)cc1 | -0.289% (inactive)
COc1cc(NS(=O)(=O)c2ccc3ccccc3c2)c2ncccc2c1 | 409% (active)
CCCCC[C@H]1CN(C2CCCCC2)C(=O)[C@@H]1CC(=O)NCc1ccc(OC)cc1 | 0.258% (inactive)
Cc1ccc(OCc2nnc(SC3CCc4ccccc4C3=O)n2C)cc1 (stereo not drawn) | 0.0439% (inactive)
CC1CN(C(=O)c2ccc([N+](=O)[O-])s2)CC(C)O1 (stereo not drawn) | 1.2% (inactive)
O=C(NCCCCO)C(F)(F)C(F)(F)C(F)(F)C(=O)NCCCCO | 2.68% (inactive)
Cc1ccc(CN2CCN(c3ncccn3)CC2)c(C)c1 | 0.144% (inactive)
O=C1Nc2ccc(Br)cc2/C1=N/N=C/C1=C(N2CCOCC2)C(=C\c2ccccc2)/CC1 | 46.3% (active)
COc1cc(C(=O)N/C(=C\c2cn(C)c3ccccc23)C(=O)N2CCOCC2)cc(OC)c1OC | -0.204% (inactive)
CCc1ccc(N(C(=O)c2csnn2)C(C(=O)NC2CCCCC2)c2ccncc2)cc1 (stereo not drawn) | -1.98% (inactive)
Cc1ccc(CN2CCCOCCS2(=O)=O)cc1 | -0.00453% (inactive)
Cn1c(-c2ccc(C(F)(F)F)cc2)cc2onc(-c3ccccc3)c2c1=O | 5.2% (inactive)
O=C(NCc1ccc(Cl)cc1)c1cc(=O)nc2sc(-c3ccccc3)nn12 | -2.04% (inactive)
CCCCCC(=O)NC(=S)NNC(=O)c1ccc([N+](=O)[O-])cc1 | -1.39% (inactive)
COc1ccc2c(c1OC)C(=O)OC2Nc1nc(-c2ccccc2)cs1 (stereo not drawn) | 41.7% (active)

SMILES | activation
CCOC(=O)c1sc(NC(=O)CCN2CCOCC2)c(C(=O)OCC)c1C | 43.2% (active)
CCCOC1CCCN(Cc2cn(C)nc2-c2ccccc2F)C1 (stereo not drawn) | 44.6% (active)
Cc1cc2nc3n(c2cc1C)CC1CC(C(=O)NCCC(C)C)N(C)C31 (stereo not drawn) | -0.707% (inactive)
CC(C)[C@H](NC(=O)N1c2ccccc2NC(=O)[C@@H]1C(C)C)C(=O)N[C@H](C(=O)O)c1ccccc1 | -2.11% (inactive)
COc1ccc(OC)c(NC(=O)CSc2nc(-c3ccccc3)cc(=O)[nH]2)c1 | 4.07% (inactive)
CNC(=O)c1sc(NCc2ccccc2OC)nc1C | -3.17% (inactive)
CC1(C)CC(=O)C=C(NC2CC(C)(C)NC(C)(C)C2)C1 | 0.506% (inactive)
CSc1ncc(Sc2ccccc2)c(C(=O)O)n1 | -0.159% (inactive)
NC(=O)CC[C@@H]1NC(=O)[C@@H]2CCCN2C(=O)c2cc([N+](=O)[O-])cc(F)c2NCCC[C@@H](C(N)=O)NC1=O | -0.0942% (inactive)
COc1cccc2sc(Nc3nc(C)c(C(C)=O)s3)nc12 | 309% (active)
CCOC(=O)c1c(NC(=O)CCl)sc(C(=O)N(CC)CC)c1C | 48.1% (active)
CCOC(=O)c1ccc(NC(=O)c2nc[nH]c2C(=O)N[C@@H](CCCCNC(=O)OC(C)(C)C)C(=O)OC(C)(C)C)cc1 | 2.33% (inactive)
CCC(=O)Nc1sc(C(=O)Nc2ccccc2)c(C)c1C(=O)OC | -0.316% (inactive)
Cc1ccc(S(=O)(=O)c2nnn3c2nc(N2CCN(c4ccccn4)CC2)c2ccccc23)cc1 | 1.19% (inactive)
COC(=O)[C@]1(C)N[C@H](CN(C)C(=O)c2ccc(C(C)(C)C)cc2)[C@@H]2C(=O)N(C)C(=O)[C@@H]21 | 2.43% (inactive)
CCOC(=O)Nc1sc(C(=O)N(C)C)c(C)c1C(=O)OCC | -4.31% (inactive)
CC(=O)/C(=N\Nc1ccc(Cl)cc1Cl)Sc1cccc2cccnc12 | 184% (active)
CCOC(=O)CCc1c(C)c(C#N)c2[nH]c3ccccc3n2c1=O | -1.06% (inactive)
C=CS(=O)c1sc(Cl)c(N2CCOCC2)c1[N+](=O)[O-] (stereo not drawn) | 97.2% (active)
O=C(CSc1nc2ccccc2c(=O)n1CCCO)NC1CC1 | 1.02% (inactive)

Source: PubChem BioAssay AID449763 (Sanford-Burnham Center for Chemical Genomics, 2010)
